The source made the active and inactive calls. No cut-off for these calls is given here.
Tests used:
MDA-MB-231 [1] = assay: Antiinvasive activity in human MDA-MB-231 cells at 10 uM after 24 hrs by inverted microscopic analysis; format: functional; conditions: MDA-MB-231, 24 h
Outline: (§1)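 MDA-MB-231 cells at 80% confluence, 50,000 per Matrigel-coated insert (8 µm PET membrane) in DMEM with 10 or 25 µM compound and 2% DMSO. The lower chamber held DMEM with 10% FBS as chemoattractant. After 24 h at 37 °C in 5% CO2, invaded cells were methanol-fixed, Diff-stained and counted by hand in ten fields at 40x. Values were normalised to the 2% DMSO vehicle; triplicate.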

Procathepsin L [2] = target: T1, Procathepsin L (Homo sapiens, UniProt P07711); assay: Inhibition of human liver cathepsin L using Z-FR-AMC as substrate measured every 15 sec for 5 mins by fluorescence assay
Target sequence in this assay (P07711 whole entry): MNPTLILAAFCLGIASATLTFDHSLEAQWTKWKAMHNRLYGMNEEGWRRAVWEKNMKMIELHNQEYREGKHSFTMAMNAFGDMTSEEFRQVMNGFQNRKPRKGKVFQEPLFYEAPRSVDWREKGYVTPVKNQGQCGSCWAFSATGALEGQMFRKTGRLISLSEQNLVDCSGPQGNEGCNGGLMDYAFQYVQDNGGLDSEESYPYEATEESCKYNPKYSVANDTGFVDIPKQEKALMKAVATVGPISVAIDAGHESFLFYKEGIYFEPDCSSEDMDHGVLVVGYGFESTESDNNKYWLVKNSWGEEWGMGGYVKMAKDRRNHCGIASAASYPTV

Cathepsin B = Cathepsin B (Homo sapiens, UniProt P07858); assay: Inhibition of human liver cathepsin B using Z-RR-AMC as substrate after 5 mins by fluorescence assay
Outline: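 Human liver cathepsin B (1 nM) was pre-incubated 5 min at 37 °C with inhibitor (final 10 µM to 10 pM). Substrate was 60 µM Z-RR-AMC in 120 mM sodium potassium phosphate pH 6.0 with 1 mM EDTA, 3 mM DTT, 0.01% Brij 35 and 2% DMSO. AMC fluorescence (ex 355/em 460 nm) was read for 5 min at 37 °C.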

HUVEC = assay: Cytotoxicity against HUVEC cells after 48 hrs by SRB assay; format: cell-based; conditions: human
Outline: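 SRB growth assay: HUVECs (pooled donors, passage ≤5) plated at 9,000 cells/well for 24 h, then exposed to ten-fold serial dilutions for 48 h. Cells were TCA-fixed and stained with 0.4% SRB, and absorbance read at 540 nm normalised to 630 nm.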

Procathepsin L [3] = target: T1, Procathepsin L; assay: Inhibition of human liver cathepsin L using Z-FR-AMC as substrate at 10000 nM measured every 15 sec for 5 mins by fluorescence assay
Outline: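 Human liver cathepsin L (1 nM) was pre-incubated 5 min at 25 °C with 10 µM inhibitor or vehicle. Substrate was 50 µM Z-FR-AMC in 100 mM NaOAc pH 5.5 with 1 mM EDTA, 3 mM DTT, 0.01% Brij 35 and 2% DMSO.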
Target sequence in this assay (P07711 114-333 limits assumed): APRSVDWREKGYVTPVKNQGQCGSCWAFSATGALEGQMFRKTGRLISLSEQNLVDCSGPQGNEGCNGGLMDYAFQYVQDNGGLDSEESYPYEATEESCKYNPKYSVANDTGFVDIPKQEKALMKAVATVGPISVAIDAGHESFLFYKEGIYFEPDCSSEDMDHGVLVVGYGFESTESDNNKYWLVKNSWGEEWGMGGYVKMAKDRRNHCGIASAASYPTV

MDA-MB-231 [4] = assay: Antiinvasive activity in human MDA-MB-231 cells at 25 uM after 24 hrs by inverted microscopic analysis; format: functional; conditions: for inhibition at 25 µM: MDA-MB-231, 24 h; outline: as §1
MDA-MB-231 [5] = assay: Antimigrative activity in human MDA-MB-231 cells at 25 uM after 24 hrs by inverted microscopic analysis; format: functional; conditions: MDA-MB-231, 24 h
Outline: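 Transwell migration of MDA-MB-231 cells, run as for invasion but on 8 µm pore inserts without Matrigel. Each insert held 50,000 cells in DMEM with 25 µM compound and 2% DMSO, with 10% FBS DMEM below. After 24 h at 37 °C, cells were fixed, stained and counted by microscope. Values were normalised to the DMSO vehicle; triplicate.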

[6] = Antiinvasive activity in human PC3-ML cells at 1 uM after 24 hrs by microscopic analysis; format: functional
Outline: (§2)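 PC-3ML cells, a metastatic PC-3 subline, were seeded in serum-free medium into Matrigel-coated invasion inserts, with 10% FBS medium in the bottom chamber. At 24 h, cells that reached the membrane underside were stained and counted by microscope. Mean and standard error come from 3-5 independent experiments.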

[7] = Antiinvasive activity in human PC3-ML cells at 5 uM after 24 hrs by microscopic analysis; format: functional; outline: as §2
Mus musculus = assay: Toxicity in C3H mouse derived mammary cancer cells implanted CDF1 mouse assessed as drug tolerability at 20 mg/kg, ip administered 5 consecutive days starting either on day of tumor implantation or when tumors reached 200 mm'3; format: organism-based, Cancer cell lines; conditions: in vivo
[8] = Antiinvasive activity in human PC3-ML cells at 10 uM after 24 hrs by microscopic analysis; format: functional; outline: as §2
[9] = Antiinvasive activity in human PC3-ML cells at 25 uM after 24 hrs by microscopic analysis; format: functional; outline: as §2
[10] = Antitumor activity against C3H mouse derived mammary cancer cells implanted in CDF1 mouse assessed as time taken for tumors to reach 500 mm'3 at 20 mg/kg, ip administered 5 consecutive days starting either on day of tumor implantation or when tumors reached 200 mm'3 (reference value: 20.1 +/- 0.6 days); format: functional, Cancer cell lines
Outline: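 Female CDF1 mice, 10-14 weeks old, had minced C3H mammary carcinoma tissue (5-10 µl) implanted in the right rear foot. Dosing was 20 mg/kg i.p. at 0.02 ml/g, dissolved in Tween80 and diluted to 10% with saline, given daily for 5 days. Tumour volume was followed daily to find days to reach 500 mm3. Groups had 5-8 mice; mean ±1 S.E.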

| Structure (SMILES) | IC50 (Procathepsin L [2]) [µM] | IC50 (Cathepsin B) [µM] | GI50 (HUVEC) [µM] | also measured |
| --- | --- | --- | --- | --- |
| CC(C)C[C@H](NC(=O)[C@@H]1O[C@H]1C(=O)O)C(=O)NCCCCN=C(N)N |  |  |  | inhibition at 10 µM (MDA-MB-231 [1]): 60% |
| CC(C)Oc1ccc(C(=O)c2cccc(/C(=N/NC(N)=S)c3ccc(OC(C)C)cc3)c2)cc1 | > 10 | > 10 |  |  |
| NC(=S)N/N=C(\c1ccccc1)c1cccc(C(O)c2ccccc2)c1 (stereo not given) | 0.0238 | > 10 |  |  |
| NC(=S)N/N=C(\c1cccc(O)c1)c1cc(Br)cc(C(=O)c2cccc(O)c2)c1 | 0.0716 | > 10 | 13.3 |  |
| NC(=S)N/N=C(\c1cccc(Br)c1)c1cc(O)cc(C(=O)c2cccc(Br)c2)c1 | 10 | > 10 |  | inhibition (Procathepsin L [3]): 56.9% |
| NC(=S)N/N=C(\c1cc(Br)cc(C(=O)c2ccccc2F)c1)c1ccccc1F | 0.00812 | > 10 | > 85.9 | inhibition (MDA-MB-231 [4]): Active; inhibition at 25 µM (MDA-MB-231 [5]): > 50%; inhibition at 10 µM (MDA-MB-231 [1]): 70% |
| COc1ccc(C(=O)c2cccc(/C(=N/NC(N)=S)c3ccc(OC)cc3)c2)cc1 | 5.12 | > 10 |  |  |
| NC(=S)N/N=C(\c1ccc(O)cc1)c1cccc(C(=O)c2ccc(O)cc2)c1 | 0.34 | > 10 |  |  |
| NC(=S)N/N=C(\c1ccc(F)cc1)c1cccc(C(=O)c2ccc(F)cc2)c1 | 0.0144 | > 10 | > 126 | inhibition at 25 µM (MDA-MB-231 [4]): 60%; inhibition at 1 µM [6]: 59%; inhibition at 25 µM (MDA-MB-231 [5]): > 50%; inhibition at 5 µM [7]: 92%; inhibition at 10 µM (MDA-MB-231 [1]): 15% |
| NC(=S)N/N=C(\c1ccc(Br)cc1)c1cccc(C(=O)c2ccc(Br)cc2)c1 | 1.52 | > 10 |  |  |
| COc1cccc2c1C(=O)c1c(O)c3c(c(O)c1C2=O)C[C@@](O)(C(=O)CO)C[C@@H]3O[C@H]1C[C@H](N)[C@H](O)[C@H](C)O1 [DOXORUBICIN] |  |  | 0.0268 |  |
| NC(=S)N/N=C(\c1ccc(Br)cc1)c1cccc(/C(=N/NC(N)=S)c2ccc(Br)cc2)c1 | > 10 | > 10 |  |  |
| Cc1cccc(C(=O)c2cccc(/C(=N/NC(N)=S)c3cccc(C)c3)c2)c1 | 0.654 | > 10 |  |  |
| NC(=S)N/N=C(\c1ccccc1)c1cccc(C(=O)c2ccccc2)c1 | 0.00985 | > 10 | 53.3 | Activity (Mus musculus): Non-toxic; inhibition at 10 µM [8]: 37%; inhibition at 25 µM [9]: 53%; inhibition at 25 µM (MDA-MB-231 [4]): 30%; inhibition at 25 µM (MDA-MB-231 [5]): 80%; Time [10]: 22.1 days |
| CC(=O)O[C@H]1C(=O)[C@@]2(C)[C@H]([C@H](OC(=O)c3ccccc3)[C@]3(O)C[C@H](OC(=O)[C@H](O)[C@@H](NC(=O)c4ccccc4)c4ccccc4)C(C)=C1C3(C)C)[C@]1(OC(C)=O)CO[C@@H]1C[C@@H]2O [PACLITAXEL] |  |  | 0.00148 |  |
| NC(=S)N/N=C(\c1ccccc1)c1cc(C(=O)c2ccccc2)cc(C(=O)c2ccccc2)c1 | 0.056 | > 10 |  |  |
| NC(=S)N/N=C(\c1cccc(Br)c1)c1cc(Br)cc(C(=O)c2cccc(Br)c2)c1 | 10.3 | > 10 |  |  |

From ChEMBL document CHEMBL3627648, “Synthesis and biochemical evaluation of benzoylbenzophenone thiosemicarbazone analogues as potent and selective inhibitors of cathepsin L” (Bioorg Med Chem, 2015)
